Measurements: article PMC3269312 (International journal of inorganic chemistry, 2011)

How the values were obtained:
ct-DNA [1] = settings: cited from earlier work
ct-DNA [2] = assay: Fluorescence competition experiment with ethidium bromide; type: binding, calf
In short: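 Ethidium bromide is pre-bound to calf-thymus DNA, and the intercalated adduct is excited near 520 nm. Test compound is added as quencher, and the loss of adduct emission is followed. Relative fluorescence (F0/F) is plotted against quencher concentration per the Stern-Volmer equation, giving the quenching constant.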

| Molecule | KEB, binding constant of EB to DNA (ct-DNA [1]) [M⁻¹] | KSV, Stern-Volmer quenching constant (ct-DNA [2]; EB-DNA adduct, λex = 520 nm, [EB] = 0.33 μM, [DNA] = 10 μM, 298 K) | apparent binding constant (Kapp) with ct-DNA (ct-DNA [2]; from [complex] at 50% of initial EB-DNA fluorescence, KEB = 1.2 × 10^6 M^−1) [M⁻¹] |
| --- | --- | --- | --- |
| CC[n+]1c(-c2ccccc2)c2cc(N)ccc2c2ccc(N)cc21 [EB, ethidium bromide] | 1.2e+06 |  |  |
| Zn(acnTSC)2Cl2 [Complex 1] |  | (7.48 ± 0.29) × 10^3 M^−1 | 3530 |
